Shown are actives, neighbours in structure and some others; about 3.5% of the full set was active somewhere.
RGS4 inh: inhibitors of human RGS4 | 310,000 tested, 0.45% active | HEK293 M3R/RGS4 inducible, Fluo-4 calcium flux; stronger effect = higher value; triggered by carbachol at its EC20 | B-score at 10 µM | AID 463165 | P49798;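 active means B-score, a plate-corrected calcium signal, over three deviations above library mean, with baseline fluorescence within five deviations of library mean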;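 further: RGS4 expression induced by doxycycline in cells with stable M3 receptor; B-score is computed from the integrated fluorescence ratio over baseline after carbachol; higher B-score means a larger calcium signal and so more RGS4 inhibition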
MrgX1 PAM: human MrgX1 positive allosteric modulation, primary screen; Q96LB2; MrgX1-HEK293, Fluo-4 calcium flux, FDSS; stronger effect = higher value; B-score at 10 µM; 310,000 tested, 0.63% active;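 active means plate-corrected calcium response at least 3 library SD above typical, normal starting fluorescence, not activating the receptor alone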;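 further: compound read alongside a low EC10 to EC30 dose of BAM8-22 agonist; peak minus trough fluorescence over baseline measured at the second addition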
Target sequence (Q96LB2 whole entry, looked up): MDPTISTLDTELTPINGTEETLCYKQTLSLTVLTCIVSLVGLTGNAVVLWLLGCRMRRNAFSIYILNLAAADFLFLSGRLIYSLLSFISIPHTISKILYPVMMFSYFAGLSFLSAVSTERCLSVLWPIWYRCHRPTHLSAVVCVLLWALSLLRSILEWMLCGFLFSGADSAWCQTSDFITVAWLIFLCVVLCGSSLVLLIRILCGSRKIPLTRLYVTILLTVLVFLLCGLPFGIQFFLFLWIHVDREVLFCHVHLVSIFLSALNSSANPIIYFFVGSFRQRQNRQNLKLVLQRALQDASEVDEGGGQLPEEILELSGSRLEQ
MrgX1 agonist: human MrgX1 receptor agonism, primary screen. Q96LB2. MrgX1-HEK293 cells, Fluo-4 calcium fluorescence, agonist mode; stronger effect = higher value. B-score at 10 µM. 310,000 tested, 0.44% active. AID 588627;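 active means calcium response B-score plate-corrected fluorescence ratio at least 3 library SD, with starting fluorescence B-score inside 5 SD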
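Assay system: MrgX1-expressing HEK293 cells / Amount: fifteen thousand cells per well / Doses: test compound in the initial addition of three / Timing: cells plated overnight, dye loaded 0.5 h 37 °C, 0.5 h room temperature / Technique: kinetic calcium dye fluorescence, Fluo-4 NW / Control set: positive and negative controls per plate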
MrgX1 antag: antagonists of human MrgX1 receptor. B-score at 10 µM. 310,000 tested, 1.3% active. AID 588676. MRGX1-HEK293 calcium flux, Fluo-4, BAM8-22 antagonism; stronger effect = lower value;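 active means calcium-response B-score plate-corrected more than 3 library SD below zero, starting fluorescence within 5 deviations, no agonist response on first addition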;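 further: peak minus trough fluorescence over baseline after final BAM8-22 challenge near maximal dose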
RGS4 act: potentiators or activators of RGS4. HEK293 M3R/inducible RGS4, carbachol calcium flux Fluo4; stronger effect = lower value. B-score at 10 µM. 310,000 tested, 0.92% active;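 active means B-score of the integrated calcium signal more than 4 SD below the library mean, with starting fluorescence not abnormally high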;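 further: negative B-score means reduced calcium response which marks RGS4 activation or potentiation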
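Assay system: HEK293 FlpIn-TREx cells, stable M3R, doxycycline-inducible RGS4 / Probe or stimulus: carbachol, ECmax concentration / Times: overnight RGS4 induction, 30 min dye load 37 °C, 20 min compound RT / Signal: kinetic calcium fluorescence imaging with Fluo4-AM dye, 2 µM / Measure: Agonist-evoked peak-minus-minimum fluorescence over baseline, integrated ratio, B score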
* marks the source's active call; other numbers are inactive results; i = inactive; nt = no result shown.

SMILES | RGS4 inh | MrgX1 PAM | MrgX1 agonist | MrgX1 antag | RGS4 act
O=c1c2c3c(sc2ncn1/N=C/c1ccc([N+](=O)[O-])o1)CCCC3 | 5.2* | i | i | i | i
c1ccc(C2OC3c4cccc5cccc(c45)C3N2c2ccccc2)cc1 (stereo not given) | i | i | 34* | i | i
O=C1N/C(=N/S(=O)(=O)c2ccccc2)S/C1=C/c1cccnc1 | i | i | i | i | i
COC(=O)CN1C(=O)N/C(=C/c2ccc(OC)cc2)C1=O | i | i | 43* | i | i
CCCCN(C)C(=O)Cn1c(=O)oc2cc(S(=O)(=O)N3CC(C)CC(C)C3)ccc21 (stereo not given) | i | i | i | i | i
COc1cccc(C(=O)N2CCN(C(=O)COc3ccc4ccccc4c3)CC2)c1 | i | i | i | i | i
N#C/C(=C\c1ccc[nH]1)C(=O)NCC1CCCO1 (stereo not given) | i | 7.8* | i | i | i
COc1ccc(C)cc1S(=O)(=O)Nc1ccc(-n2c(C)nc3ccccc3c2=O)cc1 | i | i | i | i | i
Cc1ccc([N+](=O)[O-])cc1S(=O)(=O)Nc1ccc(-c2ccc(N3CCCC3)nn2)cc1 | i | 16* | i | i | i
Cc1cc(=O)oc2cc(NC(=O)C(CCCN=C(N)N)NC(=O)OCc3ccccc3)ccc12 (stereo not given) | i | i | i | i | i
Cc1nnc(N2C(=O)C(O)=C(C(=O)c3ccco3)C2c2ccc(C(C)(C)C)cc2)s1 (stereo not given) | i | i | 27* | i | i
COc1cc2c(cc1OC)/C(=C/C(=O)c1ccc(OC)c([N+](=O)[O-])c1)NCC2 | i | i | i | -4.6* | -7.3*
COc1cc(N/C=C(\C(C)=O)c2ccccc2)cc(OC)c1 | nt | i | 30* | i | nt
N#CC1=C(N)SC(N)=C(C#N)C1CCc1ccccc1 | i | i | i | -5.1* | i
CS(=O)(=O)c1ccc2nc(NC(=O)C3=NN(c4ccccc4)C(=O)CC3)sc2c1 | i | i | i | i | i
Cc1sc(NC(=O)C2CCCCC2C(=O)O)c(C(N)=O)c1-c1ccc(C(C)C)cc1 (stereo not given) | i | i | 54* | i | i
O=C(C1CCC1)N1CCN(c2ccnc3cc(Cl)ccc23)CC1 | i | i | i | i | i
CCOC(=O)C1=C(O)C(=O)N(C2CCCCC2)C1 | i | i | i | i | i
Cc1ccc(C(=O)Nc2ncc([N+](=O)[O-])s2)cc1 | i | i | i | -4.5* | i
O=C(CCN1CCOCC1)NC1CCCN(Cc2ccccc2F)C1 (stereo not given) | i | i | i | i | i
N=C1/C(=C\c2ccc(SCc3ccccc3)o2)C(=O)N=C2SC=NN12 | i | 8.7* | i | i | i
C=CCC1(C(=O)NCCO)CCN(C(=O)OC(C)(C)C)CC1 | i | i | i | i | i
CC(Sc1nnc2c(n1)[nH]c1ccccc12)C(=O)N(C)C1CCCCC1 (stereo not given) | i | i | i | -7.2* | i
COc1ccc(Cl)cc1C(=O)NNC(=S)NC(=O)c1cc(-c2ccc(Cl)cc2)nc2ccccc12 | i | i | i | -7.3* | -8.4*
c1ccc(-c2oc3ncnc(NCCCn4ccnc4)c3c2-c2ccccc2)cc1 | i | i | i | -5.4* | i
SMILES | RGS4 inh | MrgX1 PAM | MrgX1 agonist | MrgX1 antag | RGS4 act
CC(C)(C)C1CCc2c(C(=O)NNC(=O)/C=C/C(=O)O)csc2C1 (stereo not given) | i | i | i | -6.4* | i
Cc1ccc(OCCn2cc(/C=N/NC(=O)c3ccncc3)c3ccccc32)cc1 | i | i | i | i | i
O=C(NCc1ccc(Cl)cc1)c1cccc(NC(=O)c2ccccc2)c1 | i | i | i | i | i
CCOc1cccc(CNc2ccc(O)cc2)c1OCc1ccccc1Cl | i | i | 29* | i | i
O=C(Nc1cccc(-c2nc3ccccc3s2)c1)c1cc(=O)c2ccccc2o1 | i | i | i | i | i
CCCCC(=O)N(Cc1ccc(F)cc1)C1CCS(=O)(=O)C1 (stereo not given) | i | i | i | i | i
COc1ccc(CN(CC(=O)NCc2ccc(F)cc2)C(=O)CCC(=O)Nc2nccs2)cc1 | i | i | i | i | i
Cn1c(=O)oc2cc(S(=O)(=O)NCCC(=O)N3CCN(c4ccccc4F)CC3)ccc21 | i | i | i | i | i
Cc1nc2ccccc2c2oc(C(=O)N3CCN(c4ccc([N+](=O)[O-])cc4)CC3)cc12 | i | 6.6* | i | i | i

High-throughput results: PubChem BioAssay, Johns Hopkins Ion Channel Center
